Laboratory results from ChEMBL document CHEMBL3745617 (J Med Chem, 2015).
Activity calls are given as the source filed them. The calls are words filed in the database; no cut-off is given here.

How the values were obtained:
[1] = tested on: Receptor-type tyrosine-protein kinase FLT3 (Homo sapiens), P36888 [D835H]; conditions: BaF3
[2] = biological target: Tyrosine-protein kinase Blk (Homo sapiens) (UniProt P51451); assay: Inhibition of BLK (unknown origin) assessed as remaining activity at 1 uM relative to control
Chain of Tyrosine-protein kinase Blk (Homo sapiens) (P51451 2-505 limits assumed): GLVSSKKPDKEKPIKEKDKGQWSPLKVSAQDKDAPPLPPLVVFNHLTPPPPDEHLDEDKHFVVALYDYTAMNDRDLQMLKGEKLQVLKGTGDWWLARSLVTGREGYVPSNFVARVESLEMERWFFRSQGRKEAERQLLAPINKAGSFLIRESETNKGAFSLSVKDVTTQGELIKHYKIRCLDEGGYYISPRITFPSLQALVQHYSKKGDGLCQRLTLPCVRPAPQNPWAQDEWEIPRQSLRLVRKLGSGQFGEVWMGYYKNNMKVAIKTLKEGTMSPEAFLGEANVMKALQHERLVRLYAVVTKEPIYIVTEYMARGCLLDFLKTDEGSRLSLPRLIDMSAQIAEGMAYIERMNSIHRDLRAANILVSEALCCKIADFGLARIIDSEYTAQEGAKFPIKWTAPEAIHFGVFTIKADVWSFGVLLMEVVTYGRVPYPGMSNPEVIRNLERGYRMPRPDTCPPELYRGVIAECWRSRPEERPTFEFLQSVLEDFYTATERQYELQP
How it was run: (§1)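 KinomeScan competitive binding panel of 468 kinases. Compound tested at a single 1 µM concentration. Read-out is percent of kinase activity remaining relative to a DMSO control.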

[3] = biological target: Tyrosine-protein kinase Blk (Homo sapiens) (UniProt P51451); assay: Inhibition of BLK (unknown origin) expressed in BaF3 cells assessed as inhibition of cell proliferation after 72 hrs by CelltiterGlo assay; assay type: cell-based
[4] = biological target: T1, Mast/stem cell growth factor receptor Kit (Homo sapiens, UniProt P10721); assay: Inhibition of c-KIT (unknown origin) expressed in BaF3 cells assessed as inhibition of cell proliferation after 72 hrs by CelltiterGlo assay; assay type: cell-based
T1 sequence (P10721 whole entry): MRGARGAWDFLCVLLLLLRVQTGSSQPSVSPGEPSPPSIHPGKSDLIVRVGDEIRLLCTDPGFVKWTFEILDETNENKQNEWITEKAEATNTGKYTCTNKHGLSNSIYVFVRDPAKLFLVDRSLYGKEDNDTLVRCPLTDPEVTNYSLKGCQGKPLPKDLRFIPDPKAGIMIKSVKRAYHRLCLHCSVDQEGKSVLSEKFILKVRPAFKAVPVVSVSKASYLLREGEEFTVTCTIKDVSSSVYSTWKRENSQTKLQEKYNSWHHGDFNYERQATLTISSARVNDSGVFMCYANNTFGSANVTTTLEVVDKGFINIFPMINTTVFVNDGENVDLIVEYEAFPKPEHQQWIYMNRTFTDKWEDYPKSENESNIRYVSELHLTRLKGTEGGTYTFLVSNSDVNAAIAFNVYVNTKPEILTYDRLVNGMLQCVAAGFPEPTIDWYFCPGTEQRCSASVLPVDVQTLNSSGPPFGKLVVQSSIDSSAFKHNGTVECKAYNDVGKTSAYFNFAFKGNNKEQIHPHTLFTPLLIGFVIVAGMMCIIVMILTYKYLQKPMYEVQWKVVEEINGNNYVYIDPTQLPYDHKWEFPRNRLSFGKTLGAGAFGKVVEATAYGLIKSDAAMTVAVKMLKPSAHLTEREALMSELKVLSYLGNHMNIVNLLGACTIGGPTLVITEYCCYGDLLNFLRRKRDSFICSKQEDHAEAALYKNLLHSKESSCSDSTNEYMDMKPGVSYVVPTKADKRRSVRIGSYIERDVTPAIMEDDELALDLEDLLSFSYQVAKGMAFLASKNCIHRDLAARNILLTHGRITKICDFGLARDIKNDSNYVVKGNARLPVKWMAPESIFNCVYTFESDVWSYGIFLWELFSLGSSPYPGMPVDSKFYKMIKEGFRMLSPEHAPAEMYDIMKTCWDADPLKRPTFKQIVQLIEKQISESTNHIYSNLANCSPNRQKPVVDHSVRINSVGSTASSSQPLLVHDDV

[5] = biological target: T1, Mast/stem cell growth factor receptor Kit; assay: Inhibition of c-KIT (unknown origin) by ADP-Glo assay
How it was run: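 Biochemical activity assay in ADP-Glo format using purified c-KIT kinase protein. It was run to confirm the binding-panel findings.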

[6] = AUC (0 to infinity) in Sprague-Dawley rat at 1 mg/kg, iv; assay type: ADME, organism-based; parameters: dose 1 mg/kg, route intravenous, time infinity; conditions: in vivo
[7] = tested on: Mus musculus; assay: Toxicity in nu/nu mouse xenografted with human MV4-11 cells assessed as body weight at 12.5 to 50 mg/kg/day administered via oral gavge; assay type: organism-based; conditions: in vivo
How it was run: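 Female nu/nu mice carried established MV4-11 xenografts. Daily oral gavage of 12.5, 25.0 or 50.0 mg/kg/d, or vehicle, began once tumors reached 200 to 400 mm3. Each group had 5 animals, and body weight was tracked over a 22-day treatment period. Data are given as mean ± SEM.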

[8] = biological target: Tyrosine-protein kinase Lck (Homo sapiens) (UniProt P06239); assay: Inhibition of LCK (unknown origin) assessed as remaining activity at 1 uM relative to control
Chain of Tyrosine-protein kinase Lck (Homo sapiens) (P06239 2-509 limits assumed): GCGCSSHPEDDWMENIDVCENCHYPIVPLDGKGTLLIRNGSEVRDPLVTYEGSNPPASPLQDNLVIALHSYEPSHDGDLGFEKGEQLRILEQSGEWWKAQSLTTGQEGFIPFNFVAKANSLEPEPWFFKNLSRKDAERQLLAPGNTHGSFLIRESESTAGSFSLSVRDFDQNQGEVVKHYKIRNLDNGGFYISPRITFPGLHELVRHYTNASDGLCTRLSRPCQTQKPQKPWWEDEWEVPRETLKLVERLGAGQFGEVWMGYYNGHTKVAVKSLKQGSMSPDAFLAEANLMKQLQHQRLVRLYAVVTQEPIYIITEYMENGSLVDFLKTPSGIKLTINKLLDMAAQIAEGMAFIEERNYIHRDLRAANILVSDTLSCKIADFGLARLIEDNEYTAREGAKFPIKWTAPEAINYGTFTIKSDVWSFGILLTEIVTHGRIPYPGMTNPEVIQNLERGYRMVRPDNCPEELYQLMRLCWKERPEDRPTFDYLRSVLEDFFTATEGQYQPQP
How it was run: (§2)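 KinomeScan competition binding panel of 468 kinases, with the compound tested at 1 µM. Each kinase's result is reported as percent activity remaining relative to a DMSO control.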

[9] = biological target: Proto-oncogene tyrosine-protein kinase receptor Ret (Homo sapiens) (UniProt P07949); assay: Inhibition of RET (unknown origin) expressed in BaF3 cells assessed as inhibition of cell proliferation after 72 hrs by CelltiterGlo assay; assay type: cell-based
Chain of Proto-oncogene tyrosine-protein kinase receptor Ret (Homo sapiens) (P07949 whole entry): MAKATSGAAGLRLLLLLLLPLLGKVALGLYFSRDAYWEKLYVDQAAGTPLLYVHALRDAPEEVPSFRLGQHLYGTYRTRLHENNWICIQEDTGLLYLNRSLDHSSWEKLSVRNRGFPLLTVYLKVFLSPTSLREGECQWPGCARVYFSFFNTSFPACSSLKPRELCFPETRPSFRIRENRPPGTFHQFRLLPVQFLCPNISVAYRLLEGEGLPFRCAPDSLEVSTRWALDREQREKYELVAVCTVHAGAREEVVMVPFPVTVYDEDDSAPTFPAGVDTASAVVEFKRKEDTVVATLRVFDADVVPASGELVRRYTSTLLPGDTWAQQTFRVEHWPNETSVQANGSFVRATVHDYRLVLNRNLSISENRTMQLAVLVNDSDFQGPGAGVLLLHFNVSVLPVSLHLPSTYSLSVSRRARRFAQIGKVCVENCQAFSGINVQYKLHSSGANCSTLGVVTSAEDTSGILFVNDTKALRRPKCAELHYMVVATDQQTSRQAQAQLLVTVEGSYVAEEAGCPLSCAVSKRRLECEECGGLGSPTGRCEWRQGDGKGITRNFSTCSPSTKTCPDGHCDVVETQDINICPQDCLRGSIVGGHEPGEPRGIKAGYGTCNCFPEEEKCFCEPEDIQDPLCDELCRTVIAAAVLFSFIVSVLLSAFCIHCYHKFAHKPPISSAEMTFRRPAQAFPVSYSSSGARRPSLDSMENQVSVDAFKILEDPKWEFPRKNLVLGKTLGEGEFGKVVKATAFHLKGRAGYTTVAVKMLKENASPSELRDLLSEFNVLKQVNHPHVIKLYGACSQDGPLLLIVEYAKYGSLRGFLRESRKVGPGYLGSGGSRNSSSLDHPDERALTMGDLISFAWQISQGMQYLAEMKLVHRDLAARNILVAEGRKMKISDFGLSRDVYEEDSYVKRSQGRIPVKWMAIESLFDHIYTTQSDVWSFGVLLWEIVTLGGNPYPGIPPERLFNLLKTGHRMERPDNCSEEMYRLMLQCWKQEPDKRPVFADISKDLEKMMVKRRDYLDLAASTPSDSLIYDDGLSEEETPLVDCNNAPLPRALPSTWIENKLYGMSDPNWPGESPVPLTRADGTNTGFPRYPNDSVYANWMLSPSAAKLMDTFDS

[10] = Antiproliferative activity against human JVM2 cells after 72 hrs by CelltiterGlo assay; assay type: functional; conditions: JVM-2, 72 h
[11] = biological target: Tyrosine-protein kinase JAK1 (Homo sapiens) (UniProt P23458); assay: Inhibition of JAK1 (unknown origin) expressed in BaF3 cells assessed as inhibition of cell proliferation after 72 hrs by CelltiterGlo assay; assay type: cell-based
[12] = Mean residence time (0 to infinity) in Sprague-Dawley rat at 1 mg/kg, iv; assay type: ADME, organism-based; conditions: in vivo
[13] = tested on: Receptor-type tyrosine-protein kinase FLT3 (Homo sapiens), P36888 [UNDEFINED MUTATION]; conditions: BaF3
[14] = Tmax in Sprague-Dawley rat at 1 mg/kg, iv; assay type: ADME, organism-based; conditions: in vivo
[15] = biological target: Tyrosine-protein kinase HCK (Homo sapiens) (UniProt P08631); assay: Inhibition of HCK (unknown origin) expressed in BaF3 cells assessed as inhibition of cell proliferation after 72 hrs by CelltiterGlo assay; assay type: cell-based
Chain of Tyrosine-protein kinase HCK (Homo sapiens) (P08631 2-526 limits assumed): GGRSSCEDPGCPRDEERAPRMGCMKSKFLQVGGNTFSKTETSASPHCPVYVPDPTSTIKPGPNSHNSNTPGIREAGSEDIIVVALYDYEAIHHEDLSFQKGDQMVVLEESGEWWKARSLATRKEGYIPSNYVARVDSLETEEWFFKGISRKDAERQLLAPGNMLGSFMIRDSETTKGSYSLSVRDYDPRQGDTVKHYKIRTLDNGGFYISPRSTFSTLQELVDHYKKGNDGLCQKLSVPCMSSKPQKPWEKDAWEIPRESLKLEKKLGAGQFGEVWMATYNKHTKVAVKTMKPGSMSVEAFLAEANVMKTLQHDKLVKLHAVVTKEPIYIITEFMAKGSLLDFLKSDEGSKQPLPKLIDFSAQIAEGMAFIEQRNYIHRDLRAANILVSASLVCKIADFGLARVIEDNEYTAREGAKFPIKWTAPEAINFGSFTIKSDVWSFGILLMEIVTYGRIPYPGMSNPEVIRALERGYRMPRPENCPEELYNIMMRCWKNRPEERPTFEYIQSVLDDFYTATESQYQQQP

[16] = biological target: Receptor-type tyrosine-protein kinase FLT3 (Homo sapiens) (UniProt P36888); conditions: MOLM-13, 0.03 to 3 uM
[17] = biological target: Tyrosine-protein kinase Lck (Homo sapiens) (UniProt P06239); assay: Inhibition of LCK (unknown origin) expressed in BaF3 cells assessed as inhibition of cell proliferation after 72 hrs by CelltiterGlo assay; assay type: cell-based
[18] = AUC (0 to t) in Sprague-Dawley rat at 1 mg/kg, iv; assay type: ADME, organism-based; conditions: in vivo
[19] = biological target: Hepatocyte growth factor receptor (Homo sapiens) (UniProt P08581); assay: Inhibition of MET (unknown origin) expressed in BaF3 cells assessed as inhibition of cell proliferation after 72 hrs by CelltiterGlo assay; assay type: cell-based
[20] = tested on: MV4-11; assay: Antitumor activity against human MV4-11 cells xenografted in nu/nu mouse assessed as tumor weight at 12.5 mg/kg/day administered via oral gavage measured after 22 days of treatment (reference value: 2.5 g); assay type: functional
[21] = Clearance in Sprague-Dawley rat at 1 mg/kg, iv; assay type: ADME, organism-based; conditions: in vivo
[22] = AUC(0 to infinity) in Sprague-Dawley rat at 10 mg/kg, po; assay type: ADME, organism-based; parameters: dose 10 mg/kg, route oral, time infinity; conditions: in vivo
[23] = Apparent volume of distribution in Sprague-Dawley rat at 1 mg/kg, iv; assay type: ADME, organism-based; conditions: in vivo, read-out: Vd(app)
[24] = biological target: Proto-oncogene tyrosine-protein kinase receptor Ret (Homo sapiens) (UniProt P07949); assay: Inhibition of RET (unknown origin) assessed as remaining activity at 1 uM relative to control
How it was run: as §2

[25] = biological target: Receptor-type tyrosine-protein kinase FLT3 (Homo sapiens) (UniProt P36888); conditions: BaF3
[26] = biological target: Receptor-type tyrosine-protein kinase FLT3 (Homo sapiens) (UniProt P36888); conditions: MOLM-14, 0.03 to 3 uM
[27] = tested on: MV4-11; assay: Antiproliferative activity against human MV4-11 cells after 72 hrs by CelltiterGlo assay; assay type: functional; conditions: MV4-11, 72 h
[28] = biological target: Dual specificity mitogen-activated protein kinase kinase 5 (Homo sapiens) (UniProt Q13163); assay: Inhibition of MEK5 (unknown origin) assessed as remaining activity at 1 uM relative to control
Chain of Dual specificity mitogen-activated protein kinase kinase 5 (Homo sapiens) (Q13163 whole entry): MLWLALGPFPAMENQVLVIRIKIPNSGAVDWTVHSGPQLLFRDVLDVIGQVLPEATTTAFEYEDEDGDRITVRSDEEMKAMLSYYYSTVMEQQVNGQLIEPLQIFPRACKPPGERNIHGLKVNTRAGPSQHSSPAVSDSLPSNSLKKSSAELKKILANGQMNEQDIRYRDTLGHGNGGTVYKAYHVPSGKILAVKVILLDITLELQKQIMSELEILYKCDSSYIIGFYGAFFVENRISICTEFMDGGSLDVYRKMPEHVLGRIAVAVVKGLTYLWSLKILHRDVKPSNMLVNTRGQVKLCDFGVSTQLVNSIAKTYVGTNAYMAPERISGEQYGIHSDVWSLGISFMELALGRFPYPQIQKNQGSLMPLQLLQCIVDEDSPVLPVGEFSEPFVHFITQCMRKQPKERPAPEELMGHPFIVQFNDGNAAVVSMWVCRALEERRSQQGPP
How it was run: as §2

[29] = biological target: Receptor-type tyrosine-protein kinase FLT3 (Homo sapiens) (UniProt P36888); conditions: MOLM-14, 0.03 to 3 uM; remark: listed apart in the source
[30] = biological target: Receptor-type tyrosine-protein kinase FLT3 (Homo sapiens) (UniProt P36888); conditions: MV4-11, 0.03 to 3 uM
[31] = Cell cycle arrest in human MOLM14 cells assessed as accumulation at G0/G1 phase at 0.03 to 1 uM after 24 hrs by flow cytometry; assay type: functional, cell-based; conditions: MOLM-14
[32] = biological target: Receptor tyrosine-protein kinase erbB-3 (Homo sapiens) (UniProt P21860); assay: Inhibition of ERBB3 (unknown origin) assessed as remaining activity at 1 uM relative to control
How it was run: as §1

[33] = biological target: Receptor-type tyrosine-protein kinase FLT3 (Homo sapiens) (UniProt P36888); conditions: MV4-11, 0.03 to 3 uM; remark: listed apart in the source
[34] = biological target: Receptor-type tyrosine-protein kinase FLT3 (Homo sapiens) (UniProt P36888); conditions: MOLM-14, 0.03 to 3 uM; remark: listed apart in the source
[35] = biological target: Tyrosine-protein kinase HCK (Homo sapiens) (UniProt P08631); assay: Inhibition of HCK (unknown origin) assessed as remaining activity at 1 uM relative to control
How it was run: as §1

[36] = tested on: MOLM-14; assay: Induction of apoptosis in human MOLM14 cells assessed as cleaved PARP level at 0.03 to 1 uM after 24 hrs by immunoblot analysis; assay type: functional, cell-based

CN(C)CC(=O)N1CCC[C@@H](n2nc(-c3ccc(Oc4ccccc4)cc3)c3c(N)ncnc32)C1
GI50 [1]: 4 nM | Activity [2]: 0.1% | GI50 [3]: 940 nM | GI50 [4]: 1900 nM | IC50 [5]: 559 nM | AUC(0-inf) [6]: 619 ng·h/mL | Activity [7]: Non-toxic | Activity [8]: 0% | GI50 [9]: 650 nM | GI50 [10]: 2600 nM | GI50 [11]: 3800 nM | MRT inf [12]: 69 min | GI50 [13]: 170 nM | Tmax [14]: 1.2 min | GI50 [15]: 880 nM | inhibition [16]: Active | GI50 [17]: 310 nM | AUC(0-t) [18]: 607 ng·h/mL | GI50 [19]: 2200 nM | Activity [20]: 1.54 g | clearance [21]: 26.9 mL/min/kg | AUCinf [22]: 1880 ng·h/mL | Vd [23]: 3.23 L/kg | Activity [24]: 0.4% | GI50 [25]: 16 nM | inhibition [26]: Active | GI50 [27]: 22 nM | Activity [28]: 0.45% | inhibition [29]: Active | inhibition [30]: Active | Activity [31]: Active | Activity [32]: 0.05% | inhibition [33]: Active | inhibition [34]: Active | Activity [35]: 0.5% | Activity [36]: Active
